Results on 11 compounds are retold here after ChEMBL document CHEMBL1147607, “Side-chain length is important for shogaols in protecting neuronal cells from beta-amyloid insult” (2004).

Structures are written as SMILES.

The subject of one test is PC-12. The experiment in a line: Effective dose to protect PC12 cells from beta-Amyloid (BA) insult was determined using MTT reduction assay. Format: functional. Conditions: Rattus norvegicus, read-out: ED50 (the source's name). In a few lines: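 PC12 cells in high-glucose DMEM with 10% horse serum, 5% fetal calf serum and 1% penicillin/streptomycin were plated overnight. They were then co-incubated 24 h with βA(1-42) (DMSO stock) and test compound at five concentrations, final DMSO <1%. MTT was added for 1 h at 37 °C, then lysing buffer overnight at 37 °C, and OD read at 570 nm. Viability was referenced to DMSO-only and βA-only wells. ED50 came from dose–response curves; curcumin was the positive control.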

Another test has as its system IMR-32. The test is described as follows: Effective dose to protect IMR-32 cells from beta-Amyloid (BA) insult was determined using MTT reduction assay. Type of test: functional. As to conditions: Homo sapiens, read-out: ED50 (the source's name). The method in brief: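 IMR-32 human neuroblastoma cells in Minimum Essential Medium with Earle's salts and L-glutamine, 10% fetal bovine serum and 1% penicillin/streptomycin were run as in the PC12 protocol. Cells were co-exposed 24 h to βA(1-42) and test compound at five concentrations, final DMSO <1%. MTT was reduced for 1 h at 37 °C, then lysed overnight, with OD read at 570 nm. ED50 came from dose–response curves.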
For orientation: Tetrazolium assays rely on reduction of a dye to a coloured formazan, in cell work by metabolically active cells.

As for `COc1cc(/C=C/C(=O)CC(=O)/C=C/c2ccc(O)c(OC)c2)ccc1O` [CURCUMIN], the EC50 came out at 17.1 µM in the test on PC-12 and 23.9 µM with IMR-32.

With `CCC/C=C/C(=O)CCc1ccc(O)c(OC)c1`, the EC50 with PC-12 is 45.9 µM; in the test on IMR-32, 61.2 µM.

As for `CCCCC/C=C/C(=O)CCc1ccc(O)c(OC)c1` [SHOGAOL], the values for the EC50 with PC-12 and in the test with IMR-32 were 16.3 µM and 24.2 µM, respectively.

As for `CCCCCCCCC/C=C/C(=O)CCc1ccc(O)c(OC)c1`, the EC50 in the test on PC-12 came to 1.8 µM; in the test on IMR-32, 3.3 µM.

`CCCCCCCCCCC/C=C/C(=O)CCc1ccc(O)c(OC)c1`: the EC50 in the test with PC-12 came out at 0.2 µM; with IMR-32 it was 0.5 µM.

As to `CCCCCCCCCC/C=C/C(=O)CCc1ccc(O)c(OC)c1`, the values for the EC50 in the test on PC-12 and in the test on IMR-32 were 0.5 µM and 1.4 µM, respectively.

Regarding `CCCC/C=C/C(=O)CCc1ccc(O)c(OC)c1`, the EC50 in the test on PC-12 was 29 µM; with IMR-32, 37.4 µM.

Regarding `CCCCCCC/C=C/C(=O)CCc1ccc(O)c(OC)c1`, the figures for the EC50 in the test with PC-12 and in the test on IMR-32 were 5.9 µM and 8.8 µM, respectively.

With `COc1cc(CCC(C)=O)ccc1O` [ZINGERONE], the EC50 with PC-12 and with IMR-32 was more than 129 µM in each case.

In the case of `CCCCCCCC/C=C/C(=O)CCc1ccc(O)c(OC)c1`, the EC50 with PC-12 was 4.4 µM; with IMR-32, 6.2 µM.

Regarding `CCCCCC/C=C/C(=O)CCc1ccc(O)c(OC)c1`, the results for the EC50 with PC-12 and in the test with IMR-32 were 8.6 µM and 12 µM, respectively.
